Data as given in ChEMBL document CHEMBL1671617, “Correlation of antimicrobial resistance with beta-lactamases, the OmpA-like porin, and efflux pumps in clinical isolates of Acinetobacter baumannii endemic to New York City” (2008).

How the values were obtained:
Type in all cases: functional
Acinetobacter baumannii [1] = assay: Antimicrobial activity against ISAba1 linked with the blaOXA-51-type beta-lactamase harboring Acinetobacter baumannii zeta clonal group isolate 19 expressing ampC, ompA, adeB, adeM, aacC2 by agar dilution method
How it was run: (§1)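 MICs were determined by agar dilution on Mueller-Hinton agar against multidrug-resistant clinical A. baumannii isolates from endemic regional ribotypes, with species confirmed by ribotyping. Selected agents were also tested with and without the efflux inhibitor NMP, fixed at 100 μg/ml in the agar. Meropenem was tested with and without clavulanic acid at 4 μg/ml. A fourfold or greater MIC drop with the additive was scored as significant.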

Acinetobacter baumannii [2] = assay: Antimicrobial activity against Acinetobacter baumannii eta clonal group isolate 36 expressing ampC, ompA, adeB, adeM by agar dilution method; how it was run: as §1
Acinetobacter baumannii [3] = assay: Antimicrobial activity against ISAba1 linked with the blaOXA-51-type beta-lactamase harboring Acinetobacter baumannii lambda clonal group isolate 29 expressing ampC, ompA, adeM, aadB, aadA1 by agar dilution method; how it was run: as §1
Acinetobacter baumannii [4] = assay: Antimicrobial activity against ISAba1 linked with the blaOXA-51-type beta-lactamase harboring Acinetobacter baumannii lambda clonal group isolate 30 expressing ampC, ompA, adeB, adeM, aadB, aadA1 by agar dilution method; how it was run: as §1
Acinetobacter baumannii [5] = assay: Antimicrobial activity against Acinetobacter baumannii nu clonal group isolate 33 expressing ampC, ompA, adeB, adeM by agar dilution method; how it was run: as §1
Acinetobacter baumannii [6] = assay: Antimicrobial activity against Acinetobacter baumannii unique clonal group isolate 37 expressing ampC, ompA, adeB, adeM by agar dilution method; how it was run: as §1
Acinetobacter baumannii [7] = assay: Antimicrobial activity against ISAba1 linked with the blaOXA-51-type beta-lactamase harboring Acinetobacter baumannii beta clonal group isolate 10 expressing ompA, adeB, adeM, aacA4, blaSHV-5 by agar dilution method; how it was run: as §1
Acinetobacter baumannii [8] = assay: Antimicrobial activity against ISAba1 linked with the blaOXA-51-type beta-lactamase harboring Acinetobacter baumannii zeta clonal group isolate 21 expressing ampC, ompA, adeB, adeM, aacC2, blaSHV-5 by agar dilution method; how it was run: as §1
Acinetobacter baumannii [9] = assay: Antimicrobial activity against ISAba1 linked with the blaOXA-51-type beta-lactamase harboring Acinetobacter baumannii beta clonal group isolate 9 expressing ampC, ompA, adeB, adeM by agar dilution method; how it was run: as §1
Acinetobacter baumannii [10] = assay: Antimicrobial activity against ISAba1 linked with the blaOXA-51-type beta-lactamase harboring Acinetobacter baumannii zeta clonal group isolate 26 expressing ampC, ompA, adeB, adeM, aadA1, aacA4, aacC2, blaSHV-5 by agar dilution method; how it was run: as §1
Acinetobacter baumannii [11] = assay: Antimicrobial activity against Acinetobacter baumannii nu clonal group isolate 32 expressing ampC, ompA, adeB, adeM, aadB, aadA2 by agar dilution method
How it was run: (§2)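 Clinical multidrug-resistant A. baumannii isolates from endemic NYC ribotypes, with species identity confirmed by ribotyping. MICs were determined by agar dilution on Mueller-Hinton agar; tobramycin was tested by this method. Agar dilution was also run for selected agents with and without the efflux inhibitor NMP, added to the agar at a fixed 100 μg/ml.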

Acinetobacter baumannii [12] = assay: Antimicrobial activity against ISAba1 linked with the blaOXA-51-type beta-lactamase harboring Acinetobacter baumannii zeta clonal group isolate 23 expressing ampC, ompA, adeB, adeM, aadA1, aacA4, aacC2, aphA6 by agar dilution method; how it was run: as §1
Acinetobacter baumannii [13] = assay: Antimicrobial activity against Acinetobacter baumannii lambda clonal group isolate 27 expressing ampC, ompA, adeB, adeM, aadB, aadA1 by agar dilution method; how it was run: as §1
Acinetobacter baumannii [14] = assay: Antimicrobial activity against ISAba1 linked with the blaOXA-51-type beta-lactamase harboring Acinetobacter baumannii beta clonal group isolate 14 expressing ompA, adeB, adeM, aacA4, blaSHV-5 by agar dilution method; how it was run: as §1
Acinetobacter baumannii [15] = assay: Antimicrobial activity against Acinetobacter baumannii alpha clonal group isolate 2 expressing ampC, ompA, adeB, adeM, aacC1, aadA1 by agar dilution method; how it was run: as §1
Acinetobacter baumannii [16] = assay: Antimicrobial activity against ISAba1 linked with the blaOXA-51-type beta-lactamase harboring Acinetobacter baumannii alpha clonal group isolate 8 expressing ampC, ompA, adeB, adeM, aacC1, aadA1 by agar dilution method; how it was run: as §1
Acinetobacter baumannii [17] = assay: Antimicrobial activity against Acinetobacter baumannii unique clonal group isolate 38 expressing ampC, ompA, adeB, adeM by agar dilution method; how it was run: as §2
Acinetobacter baumannii [18] = assay: Antimicrobial activity against Acinetobacter baumannii alpha clonal group isolate 3 expressing ampC, ompA, adeB, adeM, aacC1, aadA1 by agar dilution method; how it was run: as §1
Acinetobacter baumannii [19] = assay: Antimicrobial activity against ISAba1 linked with the blaOXA-51-type beta-lactamase harboring Acinetobacter baumannii beta clonal group isolate 13 expressing ompA, adeB, adeM, aacA4, blaSHV-5 by agar dilution method; how it was run: as §1
Acinetobacter baumannii [20] = assay: Antimicrobial activity against ISAba1 linked with the blaOXA-51-type beta-lactamase harboring Acinetobacter baumannii beta clonal group isolate 16 expressing ompA, adeB, adeM, aacA4, blaSHV-5 by agar dilution method; how it was run: as §1
Acinetobacter baumannii [21] = assay: Antimicrobial activity against ISAba1 linked with the blaOXA-51-type beta-lactamase harboring Acinetobacter baumannii beta clonal group isolate 11 expressing ompA, adeB, adeM, blaSHV-5 by agar dilution method; how it was run: as §1
Acinetobacter baumannii [22] = assay: Antimicrobial activity against Acinetobacter baumannii nu clonal group isolate 31 expressing ampC, ompA, adeB, adeM, aadB, aadA2 by agar dilution method; how it was run: as §2
Acinetobacter baumannii [23] = assay: Antimicrobial activity against ISAba1 linked with the blaOXA-51-type beta-lactamase harboring Acinetobacter baumannii beta clonal group isolate 17 expressing ompA, adeB, adeM, aacA4, blaSHV-5 by agar dilution method; how it was run: as §1
Acinetobacter baumannii [24] = assay: Antimicrobial activity against Acinetobacter baumannii nu clonal group isolate 34 expressing ampC, ompA, adeB, adeM by agar dilution method; how it was run: as §1
Acinetobacter baumannii [25] = assay: Antimicrobial activity against ISAba1 linked with the blaOXA-51-type beta-lactamase harboring Acinetobacter baumannii zeta clonal group isolate 22 expressing ampC, ompA, adeB, adeM, aadA1, aacA4, aacC2, blaSHV-5 by agar dilution method; how it was run: as §1
Acinetobacter baumannii [26] = assay: Antimicrobial activity against ISAba1 linked with the blaOXA-51-type beta-lactamase harboring Acinetobacter baumannii beta clonal group isolate 12 expressing ompA, adeB, adeM, aacA4, aacC2, blaSHV-5 by agar dilution method; how it was run: as §1
Acinetobacter baumannii [27] = assay: Antimicrobial activity against ISAba1 linked with the blaOXA-51-type beta-lactamase harboring Acinetobacter baumannii zeta clonal group isolate 20 expressing ampC, ompA, adeB, adeM, aacC2 by agar dilution method; how it was run: as §1
Acinetobacter baumannii [28] = assay: Antimicrobial activity against Acinetobacter baumannii alpha clonal group isolate 5 expressing ampC, ompA, adeB, adeM, aacC1, aadA1 by agar dilution method; how it was run: as §1
Acinetobacter baumannii [29] = assay: Antimicrobial activity against ISAba1 linked with the blaOXA-51-type beta-lactamase harboring Acinetobacter baumannii alpha clonal group isolate 7 expressing ampC, ompA, adeB, adeM, blaSHV-5 by agar dilution method; how it was run: as §1
Acinetobacter baumannii [30] = assay: Antimicrobial activity against ISAba1 linked with the blaOXA-51-type beta-lactamase harboring Acinetobacter baumannii zeta clonal group isolate 25 expressing ampC, ompA, adeB, adeM, aadA1, aacA4, aacC2, blaSHV-5 by agar dilution method; how it was run: as §1
Acinetobacter baumannii [31] = assay: Antimicrobial activity against ISAba1 linked with the blaOXA-51-type beta-lactamase harboring Acinetobacter baumannii alpha clonal group isolate 1 expressing ampC, ompA, adeB, adeM by agar dilution method; how it was run: as §1
Acinetobacter baumannii [32] = assay: Antimicrobial activity against ISAba1 linked with the blaOXA-51-type beta-lactamase harboring Acinetobacter baumannii lambda clonal group isolate 28 expressing ampC, ompA, adeM, aadB, aadA1 by agar dilution method; how it was run: as §1
Acinetobacter baumannii [33] = assay: Antimicrobial activity against ISAba1 linked with the blaOXA-51-type beta-lactamase harboring Acinetobacter baumannii beta clonal group isolate 18 expressing ompA, adeB, adeM, aacA4, blaSHV-5 by agar dilution method; how it was run: as §1
Acinetobacter baumannii [34] = assay: Antimicrobial activity against ISAba1 linked with the blaOXA-51-type beta-lactamase harboring Acinetobacter baumannii alpha clonal group isolate 6 expressing ampC, ompA, adeB, adeM, aacC1, aadA1 by agar dilution method; how it was run: as §1
Acinetobacter baumannii [35] = assay: Antimicrobial activity against Acinetobacter baumannii alpha clonal group isolate 4 expressing ampC, ompA, adeB, adeM, aacC1, aadA1 by agar dilution method; how it was run: as §1
Acinetobacter baumannii [36] = assay: Antimicrobial activity against Acinetobacter baumannii unique clonal group isolate 39 expressing ampC, ompA, adeM by agar dilution method; how it was run: as §2
Acinetobacter baumannii [37] = assay: Antimicrobial activity against Acinetobacter baumannii eta clonal group isolate 35 expressing ampC, ompA, adeB, adeM by agar dilution method; how it was run: as §1
Acinetobacter baumannii [38] = assay: Antimicrobial activity against ISAba1 linked with the blaOXA-51-type beta-lactamase harboring Acinetobacter baumannii unique clonal group isolate 40 expressing ampC, ompA, adeB, adeM, aadA1, aacA4, aacC2, blaSHV-5 by agar dilution method; how it was run: as §1
Acinetobacter baumannii [39] = assay: Antimicrobial activity against ISAba1 linked with the blaOXA-51-type beta-lactamase harboring Acinetobacter baumannii zeta clonal group isolate 24 expressing ampC, ompA, adeB, adeM, aadA1, aacA4, aacC2, blaSHV-5 by agar dilution method; how it was run: as §1
Acinetobacter baumannii [40] = assay: Antimicrobial activity against ISAba1 linked with the blaOXA-51-type beta-lactamase harboring Acinetobacter baumannii beta clonal group isolate 15 expressing ompA, adeB, adeM, aacA4, blaSHV-5 by agar dilution method; how it was run: as §1

Measured: MIC

NC[C@H]1O[C@H](O[C@H]2[C@H](O)[C@@H](O[C@H]3O[C@H](CO)[C@@H](O)[C@H](N)[C@H]3O)[C@H](N)C[C@@H]2N)[C@H](N)C[C@@H]1O [TOBRAMYCIN]
16 µg/mL: Acinetobacter baumannii [3] | Acinetobacter baumannii [7] | Acinetobacter baumannii [32]
1 µg/mL: Acinetobacter baumannii [2] | Acinetobacter baumannii [5] | Acinetobacter baumannii [16] | Acinetobacter baumannii [24] | Acinetobacter baumannii [37]
2 µg/mL: Acinetobacter baumannii [6] | Acinetobacter baumannii [9]
< 0.25 µg/mL: Acinetobacter baumannii [17] | Acinetobacter baumannii [31] | Acinetobacter baumannii [34] | Acinetobacter baumannii [36]
4 µg/mL: Acinetobacter baumannii [1] | Acinetobacter baumannii [8] | Acinetobacter baumannii [27]
0.5 µg/mL: Acinetobacter baumannii [13] | Acinetobacter baumannii [15] | Acinetobacter baumannii [18] | Acinetobacter baumannii [21] | Acinetobacter baumannii [28] | Acinetobacter baumannii [29] | Acinetobacter baumannii [35]
> 32 µg/mL: all other assays above
